Experiments:
[1] = system: Venezuelan equine encephalitis virus; assay: Antiviral activity against Venezuelan equine encephalitis virus IC-SH3 infected in HeLa cells pretreated with compound for 2 hrs followed by viral infection at MOI of 0.1 and measured after 20 hrs by immunostaining based confocal microscopic analysis; assay type: functional, organism-based
[2] = Cytotoxicity against human HeLa cells; assay type: cell-based
[3] = Selectivity ratio of CC50 for cytotoxicity against human HeLa cells to EC50 for antiviral activity against Venezuelan equine encephalitis virus IC-SH3 infected in HeLa cells; assay type: toxicity, cell-based; settings: read-out: Ratio CC50/EC50
[4] = Cytotoxicity against green monkey Vero C1008 cells; assay type: cell-based; settings: chlorocebus sabaeus
[5] = system: Venezuelan equine encephalitis virus; assay: Antiviral activity against Venezuelan equine encephalitis virus IC-SH3 infected in VeroE6 cells pretreated with compound for 2 hrs followed by viral infection at MOI of 0.01 and measured after 20 hrs by immunostaining based confocal microscopic analysis; assay type: functional, organism-based; settings: IC-SH3, Vero C1008
[6] = Cytotoxicity against human SK-N-BE(2)-M17 cells; assay type: cell-based
[7] = system: Venezuelan equine encephalitis virus; assay: Antiviral activity against Venezuelan equine encephalitis virus TC-83 infected in mouse Neuro-2a cells pretreated with compound for 2 hrs followed by viral infection at MOI of 3.5 and measured after 7 hrs by immunostaining based confocal microscopic analysis; assay type: functional, organism-based; settings: strain TC-83, N2a
[8] = system: Venezuelan equine encephalitis virus; assay: Antiviral activity against Venezuelan equine encephalitis virus TC-83 infected in human BE(2)-M17 cells pretreated with compound for 2 hrs followed by viral infection at MOI of 1.2 and measured after 7 hrs by immunostaining based confocal microscopic analysis; assay type: functional, organism-based; settings: strain TC-83, SK-N-BE(2)-M17
[9] = target: Polyprotein P1234 (Venezuelan equine encephalitis virus) (UniProt P27282); assay: Inhibition of recombinant VEEV nsP2 expressed in Escherichia coli BL21(DE3) using V12 as substrate at 0.9 uM after 24 hrs by discontinuous gel assay relative to control
Summary of the method: (§1)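 Recombinant tag-free VEEV nsP2 (1 μM) was incubated with the V12 CFP-YFP FRET substrate (10 μM) and compound in 50 mM HEPES pH 7.4 for 24 h at room temperature. Compound was tested at 3.6 to 0.03 μM in 2-fold steps. Uncut and cleaved V12 were resolved on gel, and percentage inhibition was estimated at 0.9 μM.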

[10] = target: Polyprotein P1234 (Venezuelan equine encephalitis virus) (UniProt P27282); assay: Inhibition of recombinant VEEV nsP2 expressed in Escherichia coli BL21(DE3) using V12 as substrate after 24 hrs by discontinuous gel assay; summary of the method: as §1
[11] = target: Polyprotein P1234 (Venezuelan equine encephalitis virus) (UniProt P27282); assay: Inhibition of recombinant VEEV nsP2 expressed in Escherichia coli BL21(DE3) using V12 as substrate at 20 uM after 24 hrs by discontinuous gel assay relative to control
Summary of the method: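 VEEV nsP2 (1 μM) was exposed to compound at 20 μM in the presence of 10 μM V12 CFP-YFP FRET substrate. Protease inactivation was judged by cleavage of V12.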

[12] = Selectivity index, ratio of CC50 for cytotoxicity against mouse Neuro-2a cells to EC50 for antiviral activity against Venezuelan equine encephalitis virus TC-83 infected in mouse Neuro-2a cells; assay type: toxicity, cell-based; settings: read-out: Ratio CC50/EC50
[13] = Cytotoxicity against mouse N2a cells; assay type: cell-based
[14] = Selectivity index, ratio of CC50 for cytotoxicity against human BE(2)-M17 cells to EC50 for antiviral activity against Venezuelan equine encephalitis virus TC-83 infected in human BE(2)-M17 cells; assay type: toxicity, cell-based; settings: read-out: Ratio CC50/EC50
[15] = Cytotoxicity against mouse cortical neurons; assay type: cell-based, Cortical neurone
[16] = Selectivity index, ratio of CC50 for cytotoxicity against mouse cortical neurons to EC50 for antiviral activity against Venezuelan equine encephalitis virus TC-83 infected in mouse cortical neurons; assay type: toxicity; settings: read-out: Ratio CC50/EC50
[17] = system: Venezuelan equine encephalitis virus; assay: Antiviral activity against Venezuelan equine encephalitis virus TC-83 infected in mouse cortical neurons at MOI of 0.04 after 20 hrs by immunostaining based confocal microscopic analysis; assay type: functional, organism-based, Cortical neuron; settings: strain TC-83, Cortical neurone
[18] = system: Venezuelan equine encephalitis virus; assay: Antiviral activity against Venezuelan equine encephalitis virus Trinidad infected in HeLa cells at MOI of 0.1 after 20 hrs by immunostaining based confocal microscopic analysis; assay type: functional, organism-based
[19] = Cytotoxicity against green monkey Vero cells; assay type: cell-based; settings: chlorocebus sabaeus
[20] = Selectivity index, ratio of CC50 for cytotoxicity against african green monkey Vero cells to EC50 for antiviral activity against Venezuelan equine encephalitis virus Trinidad infected in Vero cells; assay type: toxicity, cell-based; settings: read-out: Ratio CC50/EC50
[21] = system: Venezuelan equine encephalitis virus; assay: Antiviral activity against Venezuelan equine encephalitis virus Trinidad infected in Vero cells at MOI of 0.01 after 20 hrs by immunostaining based confocal microscopic analysis; assay type: functional, organism-based
[22] = Selectivity index, ratio of CC50 for cytotoxicity against human HeLa cells to EC50 for antiviral activity against Venezuelan equine encephalitis virus Trinidad infected in HeLa cells; assay type: toxicity, cell-based; settings: read-out: Ratio CC50/EC50
[23] = Selectivity ratio of CC50 for cytotoxicity against green monkey VeroE6 cells to EC50 for antiviral activity against Venezuelan equine encephalitis virus IC-SH3 infected in VeroE6 cells; assay type: toxicity, cell-based; settings: read-out: Ratio CC50/EC50

Polyprotein P1234 (Venezuelan equine encephalitis virus), sequence (P27282 whole entry): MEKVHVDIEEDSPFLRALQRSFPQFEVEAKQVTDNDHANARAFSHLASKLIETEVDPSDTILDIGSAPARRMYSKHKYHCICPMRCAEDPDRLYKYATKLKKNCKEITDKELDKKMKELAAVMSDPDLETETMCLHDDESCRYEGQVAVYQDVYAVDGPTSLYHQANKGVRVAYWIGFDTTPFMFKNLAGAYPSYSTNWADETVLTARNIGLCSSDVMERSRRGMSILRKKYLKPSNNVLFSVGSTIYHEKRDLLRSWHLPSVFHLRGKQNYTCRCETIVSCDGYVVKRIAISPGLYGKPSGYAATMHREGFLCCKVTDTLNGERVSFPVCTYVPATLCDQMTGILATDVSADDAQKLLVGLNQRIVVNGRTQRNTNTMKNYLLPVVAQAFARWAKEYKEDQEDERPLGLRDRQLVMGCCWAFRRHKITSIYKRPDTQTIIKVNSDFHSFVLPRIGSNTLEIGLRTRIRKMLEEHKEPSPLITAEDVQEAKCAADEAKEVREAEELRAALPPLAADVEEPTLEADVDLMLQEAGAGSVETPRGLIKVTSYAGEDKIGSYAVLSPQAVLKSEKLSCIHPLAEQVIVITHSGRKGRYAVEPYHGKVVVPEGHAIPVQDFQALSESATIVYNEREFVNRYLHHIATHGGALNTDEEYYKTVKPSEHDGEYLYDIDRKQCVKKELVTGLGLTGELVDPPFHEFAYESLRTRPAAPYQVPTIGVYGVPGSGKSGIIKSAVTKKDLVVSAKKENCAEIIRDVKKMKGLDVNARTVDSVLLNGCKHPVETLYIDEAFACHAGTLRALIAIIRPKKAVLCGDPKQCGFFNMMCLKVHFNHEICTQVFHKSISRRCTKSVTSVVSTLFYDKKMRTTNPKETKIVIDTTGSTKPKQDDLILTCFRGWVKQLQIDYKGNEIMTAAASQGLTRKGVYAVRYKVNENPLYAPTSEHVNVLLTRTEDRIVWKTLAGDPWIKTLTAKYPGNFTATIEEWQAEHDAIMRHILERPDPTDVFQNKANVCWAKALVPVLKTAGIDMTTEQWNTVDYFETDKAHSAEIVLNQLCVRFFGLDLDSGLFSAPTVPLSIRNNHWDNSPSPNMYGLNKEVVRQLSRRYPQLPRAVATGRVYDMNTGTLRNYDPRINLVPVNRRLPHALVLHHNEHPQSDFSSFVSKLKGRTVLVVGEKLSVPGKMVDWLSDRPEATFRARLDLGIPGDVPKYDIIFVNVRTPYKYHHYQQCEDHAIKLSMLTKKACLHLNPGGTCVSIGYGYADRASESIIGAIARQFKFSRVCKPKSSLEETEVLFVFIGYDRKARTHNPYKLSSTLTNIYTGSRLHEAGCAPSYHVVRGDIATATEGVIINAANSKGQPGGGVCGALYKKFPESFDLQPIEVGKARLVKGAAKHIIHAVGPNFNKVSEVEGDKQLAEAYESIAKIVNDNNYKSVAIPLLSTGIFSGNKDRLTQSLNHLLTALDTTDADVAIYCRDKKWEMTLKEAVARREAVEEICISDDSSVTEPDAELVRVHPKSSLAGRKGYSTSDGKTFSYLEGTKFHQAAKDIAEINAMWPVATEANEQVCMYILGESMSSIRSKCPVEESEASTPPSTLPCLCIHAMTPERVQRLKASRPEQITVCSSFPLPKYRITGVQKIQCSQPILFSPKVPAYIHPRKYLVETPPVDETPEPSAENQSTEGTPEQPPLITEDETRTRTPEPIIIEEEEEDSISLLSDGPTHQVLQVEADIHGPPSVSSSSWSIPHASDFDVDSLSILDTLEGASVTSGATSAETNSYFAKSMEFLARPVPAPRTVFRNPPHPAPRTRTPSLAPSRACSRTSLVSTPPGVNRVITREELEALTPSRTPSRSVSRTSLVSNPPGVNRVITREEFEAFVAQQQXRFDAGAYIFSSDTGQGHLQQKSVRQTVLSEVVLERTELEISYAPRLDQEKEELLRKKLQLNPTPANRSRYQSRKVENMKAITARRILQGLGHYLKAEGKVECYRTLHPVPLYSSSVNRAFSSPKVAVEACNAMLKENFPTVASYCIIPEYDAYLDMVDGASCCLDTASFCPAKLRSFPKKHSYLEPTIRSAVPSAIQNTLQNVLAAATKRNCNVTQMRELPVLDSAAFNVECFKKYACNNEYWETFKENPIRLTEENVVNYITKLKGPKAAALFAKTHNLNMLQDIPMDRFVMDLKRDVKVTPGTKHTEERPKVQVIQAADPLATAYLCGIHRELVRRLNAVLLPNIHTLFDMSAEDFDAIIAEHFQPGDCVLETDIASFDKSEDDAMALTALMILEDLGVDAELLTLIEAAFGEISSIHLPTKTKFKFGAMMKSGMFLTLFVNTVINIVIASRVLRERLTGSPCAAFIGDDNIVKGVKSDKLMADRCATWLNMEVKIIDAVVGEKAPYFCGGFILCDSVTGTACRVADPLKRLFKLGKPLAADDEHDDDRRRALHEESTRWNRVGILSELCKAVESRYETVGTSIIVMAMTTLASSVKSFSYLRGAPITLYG

| SMILES | EC50 [1] [µM] | CC50 [2] [µM] | CC50 [4] [µM] | EC50 [5] [µM] | CC50 [6] [µM] | EC50 [7] [µM] | EC50 [8] [µM] | selectivity ratio [12] | CC50 [13] [µM] | selectivity ratio [14] | other results |
| --- | --- | --- | --- | --- | --- | --- | --- | --- | --- | --- | --- |
| COC(=O)/C=C/CNC(=O)c1cccc2c1NCCC2 | 18 | > 30 | > 30 | > 30 | – | – | – | – | – | – | selectivity ratio [3]: > 2 |
| COC(=O)CCCNC(=O)c1cccc2c1NCCC2 | > 30 | > 30 | > 30 | > 30 | – | – | – | – | – | – | – |
| COC(=O)CCCNC(=O)c1cccc2c1NC(C)(C)C=C2C | > 30 | > 30 | > 30 | > 30 | – | – | – | – | – | – | – |
| C[C@@H]1CC(C)(C)Nc2c(C(=O)N[C@@H](C)/C=C/S(C)(=O)=O)cccc21 | – | – | – | – | > 25 | 3.7 | 3.3 | > 7 | > 25 | > 7.5 | inhibition [9]: 71%; inhibition [10]: Dose-dependent effect; inhibition [11]: 100% |
| CC1=CC(C)(C)Nc2c(C(=O)N[C@H](/C=C/S(C)(=O)=O)Cc3ccccc3)cccc21 | – | – | – | – | > 38 | 13 | 17 | > 4 | > 50 | > 2 | – |
| CN1CCN(C)/C(=N\c2ccc([N+](=O)[O-])cc2C(=O)Nc2ccccc2)C1 | – | – | – | – | > 2.25 | 0.02 | 0.01 | > 125 | > 2.5 | > 250 | – |
| C[C@@H]1CC(C)(C)Nc2c(C(=O)NC/C=C/S(C)(=O)=O)cccc21 | – | – | – | – | > 25 | 2 | 1.4 | > 12 | > 25 | > 18 | CC50 [15]: 48 µM; inhibition [9]: 39%; selectivity ratio [16]: 6; inhibition [10]: Dose-dependent effect; EC50 [17]: 8 µM; EC50 [18]: 1.6 µM; inhibition [11]: 100%; CC50 [19]: 30 µM; selectivity ratio [20]: > 12; EC50 [21]: 2.4 µM; selectivity ratio [22]: > 19 |
| COC(=O)/C=C/CNC(=O)c1cccc2c1NC(C)(C)C=C2C | 0.6 | > 30 | 6.7 | 6.5 | 18.1 | > 25 | 4.5 | – | – | 1.5 | selectivity ratio [23]: > 5; selectivity ratio [3]: > 55 |
| COC(=O)/C=C/CNC(=O)c1cccc2c1NC(C)(C)C[C@H]2C | 1.2 | > 30 | > 30 | 8.2 | 11 | 22 | > 25 | > 1 | > 25 | – | selectivity ratio [23]: > 4; selectivity ratio [3]: > 26 |
| COC(=O)CCCNC(=O)c1cccc2c1NC(C)(C)C[C@H]2C | > 30 | > 30 | > 30 | > 30 | – | – | – | – | – | – | – |
| C[C@@H]1CC(C)(C)Nc2c(C(=O)N[C@H](/C=C/S(C)(=O)=O)Cc3ccccc3)cccc21 | – | – | – | – | > 50 | 13 | 9.3 | > 4 | > 50 | > 5.4 | – |
| O=C(N[C@H](/C=C/S(=O)(=O)c1ccccc1)Cc1ccccc1)c1cccc2cccnc12 | – | – | – | – | 16 | 19 | 17 | > 2 | 46 | 1 | – |
| CC1=CC(C)(C)Nc2c(C(=O)NC/C=C/S(C)(=O)=O)cccc21 | – | – | – | – | 19.6 | 5 | 2 | > 5 | 27 | > 9 | CC50 [15]: > 25 µM; selectivity ratio [16]: > 4; EC50 [17]: 6 µM; EC50 [18]: 1.4 µM; CC50 [19]: 30 µM; selectivity ratio [20]: 7; EC50 [21]: 5 µM; selectivity ratio [22]: > 22 |
| COC(=O)CCCNC(=O)c1cc(C)cc2c1NC(C)(C)C=C2C | > 30 | > 30 | > 30 | > 30 | – | – | – | – | – | – | – |
| CC1=CC(C)(C)Nc2c(C(=O)N[C@@H](C)/C=C/S(C)(=O)=O)cccc21 | – | – | – | – | > 25 | 3.4 | 4.5 | > 7.3 | > 25 | > 5 | CC50 [15]: > 25 µM; inhibition [9]: 59%; selectivity ratio [16]: > 9.7; inhibition [10]: Dose-dependent effect; EC50 [17]: 2.7 µM; inhibition [11]: 100% |
| COC(=O)/C=C/CNC(=O)c1c[nH]c2ccc(Br)cc12 | – | – | – | – | 12 | 11 | 3 | > 2 | > 25 | 4 | – |
| COC(=O)/C=C/CNC(=O)c1cc(C)cc2c1NC(C)(C)C=C2C | 8.7 | > 30 | > 30 | 8.6 | – | – | – | – | – | – | selectivity ratio [23]: > 3.5; selectivity ratio [3]: > 4 |

— ChEMBL document CHEMBL4725463, “Vinyl Sulfone-Based Inhibitors of Nonstructural Protein 2 Block the Replication of Venezuelan Equine Encephalitis Virus” (ACS Med Chem Lett, 2020)
